Reference: ChEMBL document CHEMBL1926627, “Synthesis and evaluation of novel modified γ-lactam prostanoids as EP4 subtype-selective agonists” (Bioorg Med Chem, 2012)

Legend:
[1] = biological target: Prostaglandin E2 receptor EP2 subtype (Mus musculus, UniProt Q62053); test: Displacement of [3H]-PGE2 from mouse EP2 receptor expressed in CHO cells after 60 mins by liquid scintillation counter; assay type: cell-based
Outline: (§1)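 Membranes from CHO cells stably expressing mouse EP1–4, incubated with 2.5 nM [³H]PGE₂ and test compound at various concentrations in 10 mM KH₂PO₄–KOH, 1 mM EDTA, 10 mM MgCl₂, 0.1 mM NaCl, pH 6.0. Incubated 25 °C, 60 min (EP1: 20 min). Filtration on GF/B, ice-cold buffer wash, scintillation counting. Nonspecific binding with excess unlabeled PGE₂. IC50 from regression curve; Ki = IC50/(1+[L]/Kd).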

[2] = biological target: T1, Prostaglandin E2 receptor EP1 subtype (Mus musculus, UniProt P35375); test: Displacement of [3H]-PGE2 from mouse EP1 receptor expressed in CHO cells after 20 mins by liquid scintillation counter; assay type: cell-based; outline: as §1
T1 sequence (P35375 whole entry): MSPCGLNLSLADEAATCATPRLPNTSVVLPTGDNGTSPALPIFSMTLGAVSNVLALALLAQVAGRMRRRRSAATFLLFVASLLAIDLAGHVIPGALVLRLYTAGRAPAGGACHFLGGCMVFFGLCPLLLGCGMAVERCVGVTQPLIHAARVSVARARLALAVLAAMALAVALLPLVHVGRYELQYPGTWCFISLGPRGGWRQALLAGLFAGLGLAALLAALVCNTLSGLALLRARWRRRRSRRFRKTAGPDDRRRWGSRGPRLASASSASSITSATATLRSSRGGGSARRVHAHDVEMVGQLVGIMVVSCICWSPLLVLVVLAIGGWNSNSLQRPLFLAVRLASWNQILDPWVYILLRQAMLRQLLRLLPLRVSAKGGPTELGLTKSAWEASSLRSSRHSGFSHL

[3] = Total clearance rat at 0.1 mg/kg, iv and 1 mg/kg, po; assay type: ADME, organism-based; conditions: in vivo
Outline: (§2)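 Rat pharmacokinetics measured after 1 mg/kg po and 0.1 mg/kg iv dosing.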

[4] = biological target: Prostaglandin E2 receptor EP4 subtype (Rattus norvegicus, UniProt P43114); test: Agonist activity at rat EP4 receptor expressed in CHO cells assessed as cAMP production after 10 mins by radioimmunoassay; assay type: functional, cell-based
Outline: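 CHO cells expressing rat EP4 seeded at 1×10^5 cells/well and grown 2 days. Washed with MEM, then 10 min at 37 °C in MEM with 2 µM diclofenac. Preincubated 10 min at 37 °C in assay medium with 1% BSA. Test compound added, 10 min at 37 °C. Stopped with ice-cold 10% trichloroacetic acid. cAMP measured by radioimmunoassay.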

[5] = Oral bioavailability in rat at 1 mg/kg; assay type: ADME, organism-based; conditions: in vivo
[6] = biological target: Prostaglandin E2 receptor EP4 subtype (Mus musculus, UniProt P32240); test: Displacement of [3H]-PGE2 from mouse EP4 receptor expressed in CHO cells after 60 mins by liquid scintillation counter; assay type: cell-based; outline: as §1
[7] = Volume of distribution at steady state in rat at 0.1 mg/kg, iv and 1 mg/kg, po; assay type: ADME, organism-based; conditions: in vivo, read-out: Vdss; outline: as §2
[8] = AUC in rat at 0.1 mg/kg, iv and 1 mg/kg, po; assay type: ADME, organism-based; conditions: plasma; outline: as §2
[9] = biological target: T2, Prostaglandin E2 receptor EP3 subtype (Mus musculus, UniProt P30557); test: Displacement of [3H]-PGE2 from mouse EP3 receptor expressed in CHO cells after 60 mins by liquid scintillation counter; assay type: cell-based; outline: as §1
T2 sequence (P30557 whole entry): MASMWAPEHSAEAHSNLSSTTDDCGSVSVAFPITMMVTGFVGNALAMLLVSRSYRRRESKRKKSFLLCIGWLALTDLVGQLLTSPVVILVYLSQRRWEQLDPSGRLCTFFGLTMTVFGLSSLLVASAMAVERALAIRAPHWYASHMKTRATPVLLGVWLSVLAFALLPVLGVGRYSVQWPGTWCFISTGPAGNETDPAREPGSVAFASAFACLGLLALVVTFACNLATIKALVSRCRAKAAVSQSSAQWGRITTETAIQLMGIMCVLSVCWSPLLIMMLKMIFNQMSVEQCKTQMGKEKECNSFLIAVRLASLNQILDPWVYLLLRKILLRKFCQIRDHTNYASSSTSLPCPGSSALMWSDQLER

[10] = tested on: Rattus norvegicus; test: Inhibition of LPS induced TNF-alpha production in po dosed Sprague-Dawley rat administered 30 mins before LPS challenge measured after 90 mins by ELISA; assay type: functional
Outline: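 Seven-week-old Sprague–Dawley rats dosed orally with compound in sterile saline containing 20% HP-β-CD. LPS (1 mg/mL in sterile saline) given iv at 10 µg/2 mL/kg 30 min later. Blood drawn by aortic puncture into heparinized syringes 90 min after LPS. Plasma taken after centrifugation at 4 °C and frozen. Result given as ED50.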

[11] = Cmax in rat at 0.1 mg/kg, iv and 1 mg/kg, po; assay type: ADME, organism-based; conditions: in vivo; outline: as §2
[12] = tested on: Rattus norvegicus; test: Dose normalized AUC in rat at 1 mg/kg, po; assay type: ADME, organism-based; set-up: dose 1 mg/kg, route oral; conditions: in vivo
Outline: (§3)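 Rat PK after 1 mg/kg po and 0.1 mg/kg iv. Cmax and AUC normalized to a 1 mg/kg dose.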

[13] = tested on: Rattus norvegicus; test: Dose normalized cmax in rat at 1 mg/kg, po; assay type: ADME, organism-based; set-up: dose 1 mg/kg, route oral; conditions: in vivo; outline: as §3

Sequence of Prostaglandin E2 receptor EP2 subtype (Q62053 whole entry): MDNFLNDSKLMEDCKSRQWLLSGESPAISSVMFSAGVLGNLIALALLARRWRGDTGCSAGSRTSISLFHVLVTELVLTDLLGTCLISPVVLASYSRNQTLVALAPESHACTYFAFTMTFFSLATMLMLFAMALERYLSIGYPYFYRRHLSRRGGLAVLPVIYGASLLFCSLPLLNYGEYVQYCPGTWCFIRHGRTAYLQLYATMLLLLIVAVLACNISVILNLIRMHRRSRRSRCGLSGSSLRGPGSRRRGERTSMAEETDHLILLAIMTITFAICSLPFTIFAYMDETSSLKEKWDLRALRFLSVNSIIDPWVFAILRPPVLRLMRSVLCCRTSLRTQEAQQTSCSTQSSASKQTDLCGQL
Sequence of Prostaglandin E2 receptor EP4 subtype (Rattus norvegicus, UniProt P43114) (P43114 whole entry): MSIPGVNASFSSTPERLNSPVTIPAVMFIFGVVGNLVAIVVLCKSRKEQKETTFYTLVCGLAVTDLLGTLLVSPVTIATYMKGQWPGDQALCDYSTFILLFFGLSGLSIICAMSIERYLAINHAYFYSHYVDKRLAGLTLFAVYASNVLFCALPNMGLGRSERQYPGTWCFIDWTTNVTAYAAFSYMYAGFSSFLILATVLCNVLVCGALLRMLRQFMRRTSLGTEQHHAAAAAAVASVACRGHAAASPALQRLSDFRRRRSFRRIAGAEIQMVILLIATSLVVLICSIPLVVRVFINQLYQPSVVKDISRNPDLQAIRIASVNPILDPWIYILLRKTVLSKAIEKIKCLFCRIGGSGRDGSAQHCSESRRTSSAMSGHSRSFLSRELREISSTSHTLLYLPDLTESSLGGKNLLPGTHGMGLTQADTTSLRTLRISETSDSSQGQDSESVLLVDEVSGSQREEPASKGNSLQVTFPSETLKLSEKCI
Sequence of Prostaglandin E2 receptor EP4 subtype (Mus musculus, UniProt P32240) (P32240 whole entry): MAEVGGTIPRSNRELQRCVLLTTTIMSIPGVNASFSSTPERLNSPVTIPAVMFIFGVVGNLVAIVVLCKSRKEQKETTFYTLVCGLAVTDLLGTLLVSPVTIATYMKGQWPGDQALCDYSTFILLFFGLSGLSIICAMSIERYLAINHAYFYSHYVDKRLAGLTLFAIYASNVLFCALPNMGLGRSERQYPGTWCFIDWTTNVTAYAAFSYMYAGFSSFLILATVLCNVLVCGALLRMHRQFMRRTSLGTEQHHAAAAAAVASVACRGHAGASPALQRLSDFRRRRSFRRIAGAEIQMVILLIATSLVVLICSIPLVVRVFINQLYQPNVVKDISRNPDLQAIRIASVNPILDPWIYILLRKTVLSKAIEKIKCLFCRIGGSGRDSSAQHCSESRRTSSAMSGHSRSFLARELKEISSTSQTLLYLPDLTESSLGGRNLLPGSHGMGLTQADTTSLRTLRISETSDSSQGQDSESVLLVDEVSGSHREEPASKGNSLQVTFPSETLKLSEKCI

Ki [1] | Ki [2] | clearance [3] | EC50 [4] | bioavailability [5] | Ki [6] | Vd [7] | AUC [8] | Ki [9] | Cmax [11] | AUC/dose [12] | Cmax/dose [13] | Compound | ED50 [10]
1700 nM | 2800 nM | 61 mL/min/kg | 7.7 nM | 9.8% | 0.5 nM | 1.76 L/kg | 29.9 ng·h/mL | 980 nM | 3.4 ng/mL |  |  | Cc1cccc(C[C@H](O)/C=C/[C@H]2CCC(=S)N2CCSCCCC(=O)O)c1 | 1 mg/kg
> 10000 nM | 4400 nM | 47 mL/min/kg | 33 nM | 4.5% | 2.5 nM | 0.291 L/kg | 16.1 ng·h/mL | 2800 nM | 5.4 ng/mL |  |  | Cc1cccc(C[C@H](O)/C=C/[C@H]2COC(=O)N2CCSCCCC(=O)O)c1 | > 1 mg/kg
> 10000 nM | > 10000 nM |  | 36 nM |  | 4.2 nM |  |  | 6400 nM |  |  |  | O=C(O)CCCSCCN1C(=O)OC[C@@H]1/C=C/[C@@H](O)Cc1ccccc1 | 
> 10000 nM | > 10000 nM |  | 5.7 nM |  | 1.5 nM |  |  | 1800 nM |  |  |  | O=C(O)CCCSCCN1C(=O)SC[C@@H]1/C=C/[C@@H](O)Cc1cccc(F)c1 | 
> 10000 nM | 1200 nM |  | 35 nM |  | 20 nM |  |  | 4000 nM |  |  |  | O=C(O)CCCSCCN1C(=O)OC[C@@H]1/C=C/[C@@H](O)Cc1cccc(F)c1 | 
1100 nM | > 10000 nM |  | 9.4 nM |  | 0.83 nM |  |  | 2300 nM |  |  |  | CCc1cccc(C[C@H](O)/C=C/[C@H]2CCC(=S)N2CCCCCCC(=O)O)c1 | 
1400 nM | > 10000 nM | 102 mL/min/kg | 7.3 nM | 12.3% | 2 nM | 0.53 L/kg | 20.6 ng·h/mL | 6300 nM | 6.5 ng/mL |  |  | COCc1cccc(C[C@H](O)/C=C/[C@H]2CCC(=S)N2CCCCCCC(=O)O)c1 | 3 mg/kg
470 nM | > 10000 nM |  | 1.1 nM |  | 2.4 nM |  |  | 190 nM |  |  |  | COCc1cccc(C[C@H](O)/C=C/[C@H]2CCC(=O)[C@@H]2CCSCCCC(=O)O)c1 | 
> 10000 nM | > 10000 nM | 35 mL/min/kg | 15 nM | 1.2% | 10 nM | 0.386 L/kg |  | > 10000 nM |  | 6.4 ng·h/mL | 1.6 ng/mL | COCc1cccc(C[C@H](O)/C=C/[C@H]2CCC(=O)N2CCCCCCC(=O)O)c1 | 1 mg/kg
 | > 10000 nM |  | 1.4 nM |  |  |  |  |  |  |  |  | COCc1cccc(C[C@H](O)/C=C/[C@H]2[C@H](O)CC(=O)[C@@H]2CCSCCCC(=O)O)c1 | 
> 10000 nM | > 10000 nM |  | 29 nM |  | 1.5 nM |  |  | 2300 nM |  |  |  | O=C(O)CCCCCCN1C(=S)CC[C@@H]1/C=C/[C@@H](O)Cc1ccccc1 | 
> 10000 nM | > 10000 nM |  | 26 nM |  | 0.69 nM |  |  | 1700 nM |  |  |  | O=C(O)CCCCCCN1C(=S)CC[C@@H]1/C=C/[C@@H](O)Cc1cccc(F)c1 | 
> 10000 nM | > 10000 nM | 47 mL/min/kg | 2.4 nM | 2% | 1.2 nM | 0.325 L/kg | 6.1 ng·h/mL | > 10000 nM | 2.6 ng/mL |  |  | COCc1cccc(C[C@H](O)/C=C/[C@H]2CSC(=O)N2CCSCCCC(=O)O)c1 | 1 mg/kg
> 10000 nM | 2400 nM |  | 18 nM |  | 7.9 nM |  |  | 2700 nM |  |  |  | CCc1cccc(C[C@H](O)/C=C/[C@H]2COC(=O)N2CCSCCCC(=O)O)c1 | 
> 10000 nM | > 10000 nM |  | 450 nM |  | 28 nM |  |  | > 10000 nM |  |  |  | O=C(O)CCCSCCN1C(=O)OC[C@@H]1/C=C/[C@@H](O)Cc1cccc(-c2ccccc2)c1 | 
6800 nM | > 10000 nM |  | 27 nM |  | 0.4 nM |  |  | 2000 nM |  |  |  | CCCc1cccc(C[C@H](O)/C=C/[C@H]2CCC(=S)N2CCCCCCC(=O)O)c1 | 
> 10000 nM | > 10000 nM | 67 mL/min/kg | 12 nM | 6.7% | 2 nM | 0.631 L/kg | 16.7 ng·h/mL | 1600 nM | 3.8 ng/mL |  |  | O=C(O)CCCSCCN1C(=O)OC[C@@H]1/C=C/[C@@H](O)Cc1cccc(C(F)(F)F)c1 | 3 mg/kg
> 10000 nM | > 10000 nM | 52 mL/min/kg | 6.1 nM | 6.3% | 0.98 nM | 1.28 L/kg | 17.7 ng·h/mL | 1200 nM | 11.4 ng/mL |  |  | CCCc1cccc(C[C@H](O)/C=C/[C@H]2CSC(=O)N2CCSCCCC(=O)O)c1 | 1 mg/kg
> 10000 nM | > 10000 nM | 56 mL/min/kg | 4.8 nM | 3.5% | 0.65 nM | 0.792 L/kg | 4 ng·h/mL | 39 nM | 2.7 ng/mL |  |  | O=C(O)CCCSCCN1C(=O)SC[C@@H]1/C=C/[C@@H](O)Cc1ccccc1 | 1 mg/kg
> 10000 nM | > 10000 nM |  | 93 nM |  | 2.4 nM |  |  | 1900 nM |  |  |  | CCCc1cccc(C[C@H](O)/C=C/[C@H]2COC(=O)N2CCSCCCC(=O)O)c1 | 
> 10000 nM | > 10000 nM |  | 24 nM |  | 7.2 nM |  |  | > 10000 nM |  |  |  | COCc1cccc(C[C@H](O)/C=C/[C@H]2COC(=O)N2CCSCCCC(=O)O)c1 | 
8500 nM | > 10000 nM |  | 1.3 nM |  | 8 nM |  |  | > 10000 nM |  |  |  | COCc1cccc(C[C@H](O)/C=C/[C@H]2CCC(=O)N2CCSCCCC(=O)O)c1 | 
> 10000 nM | > 10000 nM | 51 mL/min/kg | 4.3 nM | 5.5% | 0.97 nM | 0.512 L/kg | 14.6 ng·h/mL | 280 nM | 5.3 ng/mL |  |  | O=C(O)CCCSCCN1C(=O)SC[C@@H]1/C=C/[C@@H](O)Cc1cccc(C(F)(F)F)c1 | 1 mg/kg
> 10000 nM | > 10000 nM |  | 160 nM |  | 29 nM |  |  | 1700 nM |  |  |  | O=C(O)CCCSCCN1C(=O)OC[C@@H]1/C=C/[C@@H](O)Cc1cccc(OC(F)(F)F)c1 | 
> 10000 nM | > 10000 nM |  | 23 nM |  | 1.5 nM |  |  | 630 nM |  |  |  | O=C(O)CCCSCCN1C(=O)OC[C@@H]1/C=C/[C@@H](O)Cc1cccc(Cl)c1 | 
> 10000 nM | > 10000 nM |  | 10 nM |  | 0.38 nM |  |  | 450 nM |  |  |  | O=C(O)CCCCCCN1C(=S)CC[C@@H]1/C=C/[C@@H](O)Cc1cccc(C(F)(F)F)c1 | 
> 10000 nM | 4600 nM | 75 mL/min/kg | 1.9 nM | 8.6% | 0.88 nM | 0.538 L/kg | 19.5 ng·h/mL | 65 nM | 10.4 ng/mL |  |  | CCc1cccc(C[C@H](O)/C=C/[C@H]2CSC(=O)N2CCSCCCC(=O)O)c1 | 1 mg/kg
